Measured values taken from ChEMBL document CHEMBL1153860, “Design, synthesis and structure-activity relationships of antiproliferative 1,3-disubstituted urea derivatives” (Eur J Med Chem, 2009).

Experiments:
[1] = test system: KB; test: Antiproliferative activity against human KB cells after 48 hrs by MTT assay; type: functional, cell-based
In short: (§1)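 Cells seeded at 7 × 10³/well and grown for 24 h. Exponentially growing cells were then exposed for 48 h to final concentrations of 0.1–100. MTT was added for 4 h, followed by 10% SDS in 0.01 N HCl at 37 °C for 18 h, and absorbance was read at 570 nm. Survival was expressed as % of untreated cells. IC50 was taken from six-well replicates in at least two independent experiments.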

[2] = Antiproliferative activity against human L02 cells after 48 hrs by MTT assay; type: cell-based; conditions: L02, 48 h; in short: as §1

CCOC(=O)N1CCC(N(Cc2cc(Cl)ccc2O)C(=O)N(C)C)CC1
IC50 [1]: 25.7 µM

CN(C)C(=O)N(CCCN1CCOCC1)Cc1cc([N+](=O)[O-])ccc1O
IC50 [1]: 3.3 µM
IC50 [2]: 125 µM

CCOC(=O)N1CCC(N(Cc2ccc([N+](=O)[O-])cc2)C(=O)N(C)C)CC1
IC50 [1]: 16.4 µM

CN(C)C(=O)N(Cc1ccco1)Cc1cc(Br)ccc1O
IC50 [1]: 32.8 µM

CCOC(=O)N1CCC(N(Cc2cccc([N+](=O)[O-])c2)C(=O)N(C)C)CC1
IC50 [1]: 15.6 µM

CN(C)C(=O)N(CCN1CCOCC1)Cc1cccc([N+](=O)[O-])c1
IC50 [1]: 0.09 µM
IC50 [2]: 155 µM

COc1cc([C@@H]2c3cc4c(cc3[C@@H](O[C@@H]3O[C@@H]5CO[C@@H](C)O[C@H]5[C@H](O)[C@H]3O)[C@H]3COC(=O)[C@H]23)OCO4)cc(OC)c1O [ETOPOSIDE]
IC50 [1]: 0.42 µM
IC50 [2]: 13 µM

CN(C)C(=O)N(CCCN1CCOCC1)Cc1cc(Cl)ccc1O
IC50 [1]: 1.75 µM
IC50 [2]: 81 µM

CCOC(=O)N1CCC(N(Cc2cc([N+](=O)[O-])ccc2O)C(=O)N(C)C)CC1
IC50 [1]: 24.2 µM

CN(C)C(=O)N(Cc1ccco1)Cc1cc(Cl)ccc1O
IC50 [1]: 49.5 µM

CN(C)C(=O)N(CCCN1CCOCC1)Cc1ccc([N+](=O)[O-])cc1
IC50 [1]: 0.52 µM
IC50 [2]: 85 µM

CN(C)C(=O)N(Cc1ccc([N+](=O)[O-])cc1)Cc1ccco1
IC50 [1]: 17.5 µM

CN(C)C(=O)N(Cc1ccco1)Cc1cc([N+](=O)[O-])ccc1O
IC50 [1]: 20.8 µM

CN(C)C(=O)N(CCN1CCOCC1)Cc1cc(Cl)ccc1O
IC50 [1]: 2.24 µM
IC50 [2]: 82 µM

CN(C)C(=O)N(CCN1CCOCC1)Cc1ccc([N+](=O)[O-])cc1
IC50 [1]: 0.75 µM
IC50 [2]: 65 µM

CN(C)C(=O)N(CCCN1CCOCC1)Cc1cccc([N+](=O)[O-])c1
IC50 [1]: 0.17 µM
IC50 [2]: 134 µM

CN(C)C(=O)N(CCN1CCOCC1)Cc1ccc(O)cc1
IC50 [1]: 4.25 µM
IC50 [2]: 81 µM

CN(C)C(=O)N(CCN1CCOCC1)Cc1cc(Br)ccc1O
IC50 [1]: 7.3 µM
IC50 [2]: 21 µM

CN(C)C(=O)N(CCN1CCOCC1)Cc1cc([N+](=O)[O-])ccc1O
IC50 [1]: 4.8 µM
IC50 [2]: 26 µM

CN(C)C(=O)N(CCCN1CCOCC1)Cc1cc(Br)ccc1O
IC50 [1]: 9 µM
IC50 [2]: 86 µM

CN(C)C(=O)N(Cc1cccc([N+](=O)[O-])c1)Cc1ccco1
IC50 [1]: 23.8 µM

CN(C)C(=O)N(CCCN1CCOCC1)Cc1ccc(O)cc1
IC50 [1]: 2.88 µM
IC50 [2]: 109 µM

CN(C)C(=O)N(Cc1ccc(O)cc1)Cc1ccco1
IC50 [1]: 52.1 µM

CCOC(=O)N1CCC(N(Cc2cc(Br)ccc2O)C(=O)N(C)C)CC1
IC50 [1]: 24.6 µM

CCOC(=O)N1CCC(N(Cc2ccc(O)cc2)C(=O)N(C)C)CC1
IC50 [1]: 48.6 µM
